Measurements as given in ChEMBL document CHEMBL1126763, “Nonpeptide angiotensin II receptor antagonists. Synthesis and biological activity of potential prodrugs of benzimidazole-7-carboxylic acids” (J Med Chem, 1993).

How the values were obtained:
[1] = target: T1, Angiotensin II receptor (Rattus norvegicus) (UniProt P29089+P25095+P35351); experiment: Inhibitory activity on AII (100 ng/kg iv)-induced pressor response after administration at 0.1 mg/kg po in conscious male Sprague-Dawley rats at 5 h.; type: functional, organism-based; parameters: dose 0.1 mg/kg
How it was run: (§1)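 Conscious male Sprague-Dawley rats received test compounds orally at 0.1 mg/kg. AII (100 ng/kg iv) was given as a pressor challenge at each time point after dosing, and percent inhibition of the pressor response was recorded. Experiments were run in duplicate (n = 2); parent drug and one ester used n = 3. Inhibition may vary by less than 30%.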

[2] = target: T1, Angiotensin II receptor (Rattus norvegicus); experiment: Inhibitory activity on AII (100 ng/kg iv)-induced pressor response after administration at 0.1 mg/kg po in conscious male Sprague-Dawley rats at 7 h.; type: functional, organism-based; parameters: dose 0.1 mg/kg; how it was run: as §1
[3] = target: T1, Angiotensin II receptor (Rattus norvegicus); experiment: Inhibitory activity on AII (100 ng/kg iv)-induced pressor response at 0.1 mg/kg po in conscious male Sprague-Dawley rats at 1 h.; type: functional, organism-based; parameters: dose 0.1 mg/kg; how it was run: as §1
[4] = target: T1, Angiotensin II receptor (Rattus norvegicus); experiment: Inhibitory effect on AII (100 ng/kg iv)-induced pressor response after administration at 0.1 mg/kg po in conscious male Sprague-Dawley rats at 0.5 h.; type: functional, organism-based; parameters: dose 0.1 mg/kg; how it was run: as §1
[5] = target: T1, Angiotensin II receptor (Rattus norvegicus); experiment: Inhibitory activity on AII (100 ng/kg iv)-induced pressor response after administration at 0.1 mg/kg po in conscious male Sprague-Dawley rats at 2 h.; type: functional, organism-based; parameters: dose 0.1 mg/kg; how it was run: as §1
[6] = target: T1, Angiotensin II receptor (Rattus norvegicus); experiment: Inhibitory activity on AII (100 ng/kg iv)-induced pressor response after administration at 0.1 mg/kg po in conscious male Sprague-Dawley rats at 24 h.; type: functional, organism-based; parameters: dose 0.1 mg/kg; how it was run: as §1
[7] = target: T1, Angiotensin II receptor (Rattus norvegicus); experiment: Inhibitory activity on AII (100 ng/kg iv)-induced pressor response after administration at 0.1 mg/kg po in conscious male Sprague-Dawley rats at 3 h.; type: functional, organism-based; parameters: dose 0.1 mg/kg; how it was run: as §1
Rattus norvegicus [8] = experiment: Inhibitory activity on AII (100 ng/kg iv) -induced pressor response after administration at 0.1 mg/kg po in Dawley rats at 0.5 h; type: functional; how it was run: as §1
Rattus norvegicus [9] = experiment: Inhibitory activity on AII (100 ng/kg iv) -induced pressor response after administration at 0.1 mg/kg po in Dawley rats at 1 h; type: functional; how it was run: as §1

## CCCCc1nc2cccc(C(=O)OC(C)OC(=O)OC3CCCCC3)c2n1Cc1ccc(-c2ccccc2-c2nn[nH]n2)cc1 (stereo unspecified)
[1]
  inhibition: 78%
[2]
  inhibition: 79%
[3]
  inhibition: 85%
[4]
  inhibition: 58%
[5]
  inhibition: 84%
[6]
  inhibition: 47%
[7]
  inhibition: 81%

## CCOc1nc2cccc(C(=O)OCc3oc(=O)oc3C)c2n1Cc1ccc(-c2ccccc2-c2nn[nH]n2)cc1
[1]
  inhibition: 70%
[2]
  inhibition: 44%
[3]
  inhibition: 83%
[4]
  inhibition: 49%
[5]
  inhibition: 87%
[6]
  inhibition: 6%
[7]
  inhibition: 85%

## CCOc1nc2cccc(C(=O)OCOC(=O)CC)c2n1Cc1ccc(-c2ccccc2-c2nn[nH]n2)cc1
[1]
  inhibition: 38%
[2]
  inhibition: 31%
[3]
  inhibition: 76%
[4]
  inhibition: 76%
[5]
  inhibition: 60%
[6]
  inhibition: -4%
[7]
  inhibition: 60%

## CCCCc1nc(Cl)c(CO)n1Cc1ccc(-c2ccccc2-c2nnn[nH]2)cc1
[1]
  inhibition: 35%
[2]
  inhibition: 34%
[3]
  inhibition: 1%
[4]
  inhibition: 5%
[5]
  inhibition: 12%
[6]
  inhibition: 17%
[7]
  inhibition: 21%

## CCOc1nc2cccc(C(=O)OC(C)OC(=O)OC(C)C)c2n1Cc1ccc(-c2ccccc2-c2nn[nH]n2)cc1 (stereo unspecified)
[1]
  inhibition: 80%
[2]
  inhibition: 67%
[3]
  inhibition: 91%
[4]
  inhibition: 70%
[5]
  inhibition: 84%
[6]
  inhibition: 12%
[7]
  inhibition: 79%

## CCOc1nc2cccc(C(=O)OCOC(=O)C(C)C)c2n1Cc1ccc(-c2ccccc2-c2nn[nH]n2)cc1
[1]
  inhibition: 44%
[2]
  inhibition: 20%
[3]
  inhibition: 40%
[4]
  inhibition: 80%
[5]
  inhibition: 56%
[6]
  inhibition: 6%
[7]
  inhibition: 52%

## CCCCc1nc2cccc(C(=O)O)c2n1Cc1ccc(-c2ccccc2-c2nn[nH]n2)cc1
Rattus norvegicus [8]
  inhibition in vivo at 0.1 mg/kg: 8%
Rattus norvegicus [9]
  inhibition in vivo at 0.1 mg/kg: 33%
[5]
  inhibition: 45%
[6]
  inhibition: 42%

## CCCCc1nc2cccc(C(=O)OCc3ccncc3)c2n1Cc1ccc(-c2ccccc2-c2nn[nH]n2)cc1
[1]
  inhibition: 18%
[2]
  inhibition: 8%
[3]
  inhibition: 16%
[4]
  inhibition: 4%
[5]
  inhibition: 18%
[7]
  inhibition: 16%

## CCOc1nc2cccc(C(=O)OCOC(=O)OCC3CC3)c2n1Cc1ccc(-c2ccccc2-c2nn[nH]n2)cc1
[1]
  inhibition: 44%
[2]
  inhibition: 30%
[3]
  inhibition: 49%
[4]
  inhibition: 10%
[5]
  inhibition: 57%
[6]
  inhibition: 22%
[7]
  inhibition: 58%

## CCCCc1nc2cccc(C(=O)OCc3oc(=O)oc3C)c2n1Cc1ccc(-c2ccccc2-c2nn[nH]n2)cc1
[1]
  inhibition: 75%
[2]
  inhibition: 77%
[3]
  inhibition: 63%
[4]
  inhibition: 32%
[5]
  inhibition: 81%
[6]
  inhibition: 55%
[7]
  inhibition: 88%

## CCCCc1nc2cccc(C(=O)OC)c2n1Cc1ccc(-c2ccccc2-c2nn[nH]n2)cc1
[1]
  inhibition: 38%
[2]
  inhibition: 27%
Rattus norvegicus [8]
  inhibition in vivo at 0.1 mg/kg: 11%
Rattus norvegicus [9]
  inhibition in vivo at 0.1 mg/kg: 52%
[5]
  inhibition: 50%
[6]
  inhibition: 11%
[7]
  inhibition: 47%

## CCOc1nc2cccc(C(=O)OCOC(=O)C3CCCCC3)c2n1Cc1ccc(-c2ccccc2-c2nn[nH]n2)cc1
[1]
  inhibition: 89%
[2]
  inhibition: 80%
[3]
  inhibition: 5%
[4]
  inhibition: 0%
[5]
  inhibition: 76%
[6]
  inhibition: 14%
[7]
  inhibition: 85%

## CCOc1nc2cccc(C(=O)OCOC(=O)OC3CCCCC3)c2n1Cc1ccc(-c2ccccc2-c2nn[nH]n2)cc1
[1]
  inhibition: 53%
[2]
  inhibition: 54%
[3]
  inhibition: -3%
[4]
  inhibition: 1%
[5]
  inhibition: 4%
[6]
  inhibition: 11%
[7]
  inhibition: 15%

## CCOc1nc2cccc(C(=O)OCOC(C)=O)c2n1Cc1ccc(-c2ccccc2-c2nn[nH]n2)cc1
[1]
  inhibition: 72%
[2]
  inhibition: 59%
[3]
  inhibition: 84%
[4]
  inhibition: 66%
[5]
  inhibition: 79%
[6]
  inhibition: 23%
[7]
  inhibition: 78%

## CCOc1nc2cccc(C(=O)OCOC(=O)C3CCCC3)c2n1Cc1ccc(-c2ccccc2-c2nn[nH]n2)cc1
[1]
  inhibition: 62%
[2]
  inhibition: 54%
[3]
  inhibition: 31%
[4]
  inhibition: 7%
[5]
  inhibition: 61%
[6]
  inhibition: 9%
[7]
  inhibition: 65%

## CCOC(=O)OC(C)OC(=O)c1cccc2nc(OCC)n(Cc3ccc(-c4ccccc4-c4nn[nH]n4)cc3)c12 (stereo unspecified)
[1]
  inhibition: 81%
[2]
  inhibition: 71%
[3]
  inhibition: 87%
[4]
  inhibition: 74%
[5]
  inhibition: 95%
[6]
  inhibition: 7%
[7]
  inhibition: 89%

## CCCCc1nc2cccc(C(=O)O)c2n1Cc1ccc(-c2ccccc2-c2nnn(C)n2)cc1
[1]
  inhibition: 13%
[2]
  inhibition: 26%
Rattus norvegicus [8]
  inhibition in vivo at 0.1 mg/kg: 22%
Rattus norvegicus [9]
  inhibition in vivo at 0.1 mg/kg: 26%
[5]
  inhibition: 6%
[6]
  inhibition: 23%
[7]
  inhibition: 9%

## CCOc1nc2cccc(C(=O)OCOC(=O)c3ccccc3)c2n1Cc1ccc(-c2ccccc2-c2nn[nH]n2)cc1
[1]
  inhibition: 67%
[2]
  inhibition: 76%
[3]
  inhibition: -2%
[4]
  inhibition: -4%
[5]
  inhibition: 23%
[6]
  inhibition: 6%
[7]
  inhibition: 56%

## CCCCc1nc2cccc(C(=O)OCCN(C)C)c2n1Cc1ccc(-c2ccccc2-c2nn[nH]n2)cc1
[1]
  inhibition: 26%
[2]
  inhibition: 14%
Rattus norvegicus [8]
  inhibition in vivo at 0.1 mg/kg: 0%
Rattus norvegicus [9]
  inhibition in vivo at 0.1 mg/kg: 19%
[5]
  inhibition: 27%
[6]
  inhibition: 9%
[7]
  inhibition: 32%

## CCCCc1nc2cccc(C(=O)O)c2n1Cc1ccc(-c2ccccc2-c2nnnn2C)cc1
[1]
  inhibition: 59%
[2]
  inhibition: 53%
Rattus norvegicus [8]
  inhibition in vivo at 0.1 mg/kg: 12%
Rattus norvegicus [9]
  inhibition in vivo at 0.1 mg/kg: 29%
[5]
  inhibition: 29%
[6]
  inhibition: 16%
[7]
  inhibition: 56%

## CCOc1nc2cccc(C(=O)OCOC(=O)OC(C)C)c2n1Cc1ccc(-c2ccccc2-c2nn[nH]n2)cc1
[1]
  inhibition: 68%
[2]
  inhibition: 57%
[3]
  inhibition: 55%
[4]
  inhibition: 23%
[5]
  inhibition: 79%
[6]
  inhibition: 28%
[7]
  inhibition: 72%

## CCOc1nc2cccc(C(=O)OC(C)OC(C)=O)c2n1Cc1ccc(-c2ccccc2-c2nn[nH]n2)cc1 (stereo unspecified)
[1]
  inhibition: 84%
[2]
  inhibition: 75%
[3]
  inhibition: 90%
[4]
  inhibition: 86%
[5]
  inhibition: 92%
[6]
  inhibition: 28%
[7]
  inhibition: 86%

## CCCCc1nc2cccc(C(=O)OC(C)OC(=O)OCC)c2n1Cc1ccc(-c2ccccc2-c2nn[nH]n2)cc1 (stereo unspecified)
[1]
  inhibition: 81%
[2]
  inhibition: 75%
[3]
  inhibition: 89%
[4]
  inhibition: 64%
[5]
  inhibition: 84%
[6]
  inhibition: 61%
[7]
  inhibition: 89%

## CCOc1nc2cccc(C(=O)OC(C)OC(=O)OC(CC)CC)c2n1Cc1ccc(-c2ccccc2-c2nn[nH]n2)cc1 (stereo unspecified)
[1]
  inhibition: 63%
[2]
  inhibition: 53%
[3]
  inhibition: 72%
[4]
  inhibition: 16%
[5]
  inhibition: 86%
[6]
  inhibition: 13%
[7]
  inhibition: 84%

## CCOc1nc2cccc(C(=O)O)c2n1Cc1ccc(-c2ccccc2-c2nnn[nH]2)cc1
[1]
  inhibition: 85%
[3]
  inhibition: 24%
[4]
  inhibition: 7%
[5]
  inhibition: 51%
[6]
  inhibition: 43%
[7]
  inhibition: 67%

## CCCCc1nc2cccc(C(=O)OCC)c2n1Cc1ccc(-c2ccccc2-c2nn[nH]n2)cc1
[1]
  inhibition: 68%
[2]
  inhibition: 63%
Rattus norvegicus [8]
  inhibition in vivo at 0.1 mg/kg: 7%
Rattus norvegicus [9]
  inhibition in vivo at 0.1 mg/kg: 25%
[5]
  inhibition: 46%
[6]
  inhibition: 47%

## CCOc1nc2cccc(C(=O)OCOC(=O)/C=C/c3ccccc3)c2n1Cc1ccc(-c2ccccc2-c2nn[nH]n2)cc1
[1]
  inhibition: 61%
[2]
  inhibition: 64%
[3]
  inhibition: 36%
[4]
  inhibition: -3%
[5]
  inhibition: 80%
[6]
  inhibition: 3%
[7]
  inhibition: 80%

## CCCC(=O)OCOC(=O)c1cccc2nc(OCC)n(Cc3ccc(-c4ccccc4-c4nn[nH]n4)cc3)c12
[1]
  inhibition: 54%
[2]
  inhibition: 48%
[3]
  inhibition: 84%
[4]
  inhibition: 100%
[5]
  inhibition: 78%
[6]
  inhibition: 6%
[7]
  inhibition: 67%

## CCOc1nc2cccc(C(=O)OC(C)OC(=O)OC3CCCCC3)c2n1Cc1ccc(-c2ccccc2-c2nn[nH]n2)cc1 (stereo unspecified)
[1]
  inhibition: 82%
[2]
  inhibition: 75%
[3]
  inhibition: 76%
[4]
  inhibition: 38%
[5]
  inhibition: 80%
[6]
  inhibition: 36%
[7]
  inhibition: 87%

## CCOc1nc2cccc(C(=O)OC(C)OC(=O)OC3CCC3)c2n1Cc1ccc(-c2ccccc2-c2nn[nH]n2)cc1 (stereo unspecified)
[1]
  inhibition: 79%
[2]
  inhibition: 60%
[3]
  inhibition: 77%
[4]
  inhibition: 35%
[5]
  inhibition: 86%
[6]
  inhibition: 25%
[7]
  inhibition: 83%

## CCOc1nc2cccc(C(=O)OCOC(=O)OC3CCCC3)c2n1Cc1ccc(-c2ccccc2-c2nn[nH]n2)cc1
[1]
  inhibition: 77%
[2]
  inhibition: 64%
[3]
  inhibition: 14%
[4]
  inhibition: 5%
[5]
  inhibition: 55%
[6]
  inhibition: 14%
[7]
  inhibition: 68%
